Published values from different studies.
Lines come from different studies, so protocols differ.
GAK: Cyclin-G-associated kinase (GAK, Homo sapiens, UniProt O14976)
PADI3: Protein-arginine deiminase type-3 (PADI3, Homo sapiens, UniProt Q9ULW8)
AMY2: Pancreatic alpha-amylase (AMY2, Sus scrofa, UniProt P00690)
Maoa: Amine oxidase [flavin-containing] A (Maoa, Rattus norvegicus, UniProt P21396)
KRAS G12C: GTPase KRas (KRAS, Homo sapiens, UniProt P01116, G12C)

| SMILES | target | assay | setting | measurement | result |
| --- | --- | --- | --- | --- | --- |
| COc1cc(Nc2ncnc3ccc(C(F)(F)F)cc23)cc(OC)c1 | GAK | thermal stability, DSF | 10 µM | ΔTm | 0.7 °C |
| N=C(CCl)NCCC[C@H](NC(=O)c1ccccc1)c1nn[nH]n1 | PADI3 | enzyme activity, inhibitor |  | kinact/KI | 49.6 M⁻¹ s⁻¹ |
| Nc1ncnc2occ(-c3ccc(NC(=O)Nc4cc(C(F)(F)F)ccc4F)cc3)c12 | GAK | cell-free assay, inhibitor | 20 µM | remaining signal | 41% |
| N=C(CCl)NCCC[C@H](NC(=O)c1ccccc1C(=O)O)c1nn[nH]n1 | PADI3 | enzyme activity, inhibitor |  | kinact/KI | 207 M⁻¹ s⁻¹ |
| C[C@@H]1CN(c2ccc3ncc(-c4ccc5[nH]nc(C6CC6)c5c4)n3n2)C[C@H](C)O1 | Cyclin-dependent kinase 19 (CDK19, Homo sapiens, UniProt Q9BWU1) | binding, competition with immobilised ligand | 50 nM | remaining binding | 90% |
| Cc1ccc(N(O)N=Nc2ccc(S(=O)(=O)Nc3cc(C)on3)cc2)cc1 | AMY2 | enzyme activity, inhibitor | 60 µg/mL | inhibition | 26.3% |
| N=C(CF)NCCC[C@H](NC(=O)c1ccccc1)c1nn[nH]n1 | PADI3 | enzyme activity, inhibitor |  | kinact/KI | 7.25 M⁻¹ s⁻¹ |
| CCCOc1ccc(OC)c(F)c1C(=O)c1ccc(C(=O)N[C@@H]2CNC[C@H]2NC(=O)c2ccc3[nH]ncc3c2)cc1 | Serine/threonine-protein kinase MRCK beta (CDC42BPB, Homo sapiens, UniProt Q9Y5S2) | enzyme activity, inhibitor | 0.5 µM | remaining activity | 9% |
| FC(F)(F)Oc1cccc(-c2cnc3ccc(-c4ccncc4)nn23)c1 | Eukaryotic translation initiation factor 2-alpha kinase 3 (EIF2AK3, Homo sapiens, UniProt Q9NZJ5) | enzyme activity, inhibitor, radiometric | 5 µM | activity vs control | 67% |
| COc1cc(C=Cc2cc(-c3ccccc3)nc(O)n2)ccc1O | AMY2 | enzyme activity, inhibitor, absorbance | 5 µg/mL | inhibition | 76.3% |
| CCCN(O)N=Nc1ccc(S(=O)(=O)Nc2onc(C)c2C)cc1 | AMY2 | enzyme activity, inhibitor | 20 µg/mL | inhibition | 26.3% |
| CC(C)(C)n1nnc([C@H](CCCNC(=N)CF)NC(=O)c2ccc(-c3ccccc3)cc2)n1 | PADI3 | enzyme activity, inhibitor |  | kinact/KI | 11.7 M⁻¹ s⁻¹ |
| CCN(O)N=Nc1ccc(S(=O)(=O)Nc2cc(C)on2)cc1 | AMY2 | enzyme activity, inhibitor | 120 µg/mL | inhibition | 42.1% |
| NCc1ccc(Br)cc1 | Maoa | enzyme activity, substrate | pH 7.5 | Km | 34 µM |
| COc1cc2nccc(Nc3cccc(C(C)=O)c3)c2cc1OC | GAK | thermal stability, DSF | 10 µM | ΔTm | 1.3 °C |
| C=CC(=O)Nc1ccc(-c2noc([C@@]3(C)CCCc4sc(N)c(C#N)c43)n2)cc1 | KRAS G12C | cell-free assay |  | kinact | 0.00011 s⁻¹ |
| CC(C)(C)n1nnc([C@H](CCCNC(=N)CCl)NC(=O)c2ccccc2)n1 | PADI3 | enzyme activity, inhibitor |  | kinact/KI | 7.67 M⁻¹ s⁻¹ |
| C[C@H]1O[C@H](O[C@H]2[C@H](O)[C@@H](O)[C@@H](O[C@H]3[C@H](O)[C@@H](O)C(O)O[C@@H]3CO)O[C@@H]2CO)[C@H](O)[C@@H](O)[C@@H]1N[C@H]1C=C(CO)[C@@H](O)[C@H](O)[C@H]1O (stereo partly shown) | AMY2 | enzyme activity, inhibitor | 10 µg/mL | inhibition | 23.1% |
| Fc1cc(Nc2ccnc3ccc(C(F)(F)F)cc23)ccc1Cl | GAK | thermal stability, DSF | 10 µM | ΔTm | 4.5 °C |
| CN1CCC2(CC1)NC(=O)c1c(c3ccc(Cl)c(Cl)c3n1C)C2C#N (racemic) | Serine/threonine-protein kinase DCLK1 (DCLK1, Homo sapiens, UniProt O15075) | thermal stability, DSF | 10 µM | ΔTm | -0.1 °C |

| SMILES | target | assay | setting | measurement | result |
| --- | --- | --- | --- | --- | --- |
| O=C1OC[C@H]2OC(O)[C@H](O)[C@@H](O)[C@@H]2OC(=O)c2cc(O)c(O)c(O)c2-c2c(O)c(O)c3oc(=O)c4c(c(O)c(O)c5oc(=O)c2c3c54)-c2c1cc(O)c(O)c2O (mixture of isomers) | Genome polyprotein, protease (Hepatitis C virus genotype 1b, UniProt Q9WMX2) | enzyme activity, inhibitor, fluorescence |  | IC90 | ~1000 nM |
| COc1cc(Nc2ccnc3ccc(C(C)(C)C)cc23)cc(OC)c1OC | GAK | thermal stability, DSF | 10 µM | ΔTm | 5.2 °C |
| Cc1ccc(C(=O)Nc2ccc(CN3CCN(C)CC3)c(C(F)(F)F)c2)cc1C#Cc1cnc2cccnn12 | GAK | enzyme activity, inhibitor | 23.5 nM | remaining activity | 73% |
| CCCN(O)N=Nc1ccc(S(=O)(=O)Nc2cc(C)on2)cc1 | AMY2 | enzyme activity, inhibitor | 20 µg/mL | inhibition | 10.5% |
| FC(F)(F)c1ccc2nccc(Nc3ccc4c(c3)OCO4)c2c1 | GAK | thermal stability, DSF | 10 µM | ΔTm | 3.2 °C |
| Cc1cc(NS(=O)(=O)c2ccc(N=NN(C)O)cc2)no1 | AMY2 | enzyme activity, inhibitor | 20 µg/mL | inhibition | 10.5% |
| COc1cc(Nc2ccnc3cc(C#N)ccc23)cc(OC)c1OC | GAK | thermal stability, DSF | 10 µM | ΔTm | 5.3 °C |
| CC/C(=N\NC(=O)NCc1cccc(O)c1)c1ccc(O)c(C)c1O | Fibroblast growth factor receptor 3 (FGFR3, Homo sapiens, UniProt P22607, K650E) | enzyme activity, inhibitor | 0.1 µM | inhibition | 1.3% |
| NC(=O)[C@H](CCCN=C(N)N)NC(=O)c1ccccc1 | PADI3 | enzyme activity, substrate |  | Km | 13900 µM |
| CCCN(O)N=Nc1ccc(S(=O)(=O)Nc2nccs2)cc1 | AMY2 | enzyme activity, inhibitor | 240 µg/mL | inhibition | 63.2% |
| COc1cc(C=CC(=O)CC(c2ccc([N+](=O)[O-])cc2)n2ccnc2)ccc1O (stereo not shown) | AMY2 | enzyme activity, inhibitor, absorbance | 1.25 µg/mL | inhibition | 52.7% |
| O=C(O)CCC(=O)C(=O)O | Lysine-specific demethylase 4D (KDM4D, Homo sapiens, UniProt Q6B0I6) | enzyme activity, substrate |  | Km | 6.9 µM |
| Cc1ccc(C(=O)NCc2ccsc2)cc1C#Cc1cn(C(C)C)c2ncnc(N)c12 | Receptor-interacting serine/threonine-protein kinase 1 (RIPK1, Homo sapiens, UniProt Q13546) | enzyme activity, inhibitor | 1 µM | activity vs control | 30% |
| NCc1ccc(F)cc1 | Maoa | enzyme activity, substrate | pH 7.5 | Km | 174 µM |
| N=C(CF)NCCC[C@H](NC(=O)c1ccccc1C(=O)O)c1nn[nH]n1 | PADI3 | enzyme activity, inhibitor |  | kinact/KI | 63.3 M⁻¹ s⁻¹ |
| COc1ccc(Nc2ncnc3ccc(C(F)(F)F)cc23)cc1 | GAK | thermal stability, DSF | 10 µM | ΔTm | 0.3 °C |
| COc1cc(C=Cc2cc(-c3ccc(N(C)C)cc3)nc(O)n2)ccc1O | AMY2 | enzyme activity, inhibitor, absorbance | 10 µg/mL | inhibition | 82.6% |
| C=CC(=O)Nc1cccc(-c2noc([C@@]3(C)CCCc4sc(N)c(C#N)c43)n2)c1 | KRAS G12C | cell-free assay |  | kinact | 0.000185 s⁻¹ |
| O=S(=O)(Nc1nccs1)c1ccc(N=NN(O)c2ccccc2)cc1 | AMY2 | enzyme activity, inhibitor | 60 µg/mL | inhibition | 15.8% |
| FC(F)(F)c1ccc2nccc(Nc3cccc(Br)c3)c2c1 | GAK | thermal stability, DSF | 10 µM | ΔTm | 3.8 °C |
